This is one part of a sample in which hits are shown more often than they occur.
697 NFkB inh: lowers PMA/ionomycin-induced NF-kB signal in 697 B cells; 697 B-cell NF-kB luciferase reporter, 16 h; inhibition, % at 4 µM; 0.33% of 330,000 active; AID 435022; in the data active means inhibition above about 35%
UPR XBP1 act: activators of adaptive arm of unfolded protein response (XBP1) | CHO-XBP1 luciferase reporter, IRE1-XBP1 UPR activation, luminescence; percent of tunicamycin response, DMSO as zero | activation, % at 20 µM | 0.33% of 330,000 active | AID 463104;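 active means versus positive control, 20 µM dose yields 30% or more activation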
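Material: CHO cell line with stable XBP1 luciferase reporter; schedule: 16-18 h cell attachment at 37 °C, then 6 h compound exposure; signal: glow luminescence from Steady-Glo reagent; medium: serum-containing F12 medium, 10% FBS; benchmarks: tunicamycin 10 µg/mL and vehicle-only wells; read-out: percent activation relative to tunicamycin reference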
CHOP inh: blocks CHOP induction under ER stress | 3.8% of 220,000 active | CHO-K1 CHOP-promoter luciferase, tunicamycin-induced, 15-18 h | AID 2732 | inhibition, % at 10 µM;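 active means compounds that reduced the stress-induced luciferase reporter signal by more than about 70% of percent inhibition, limit read from the data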
Jurkat NFkB inh: lowers PMA/ionomycin-induced NF-kB signal in Jurkat cells. PMA/ionomycin-induced NF-kB luciferase reporter, luminescence. 0.53% of 330,000 active. inhibition, % at 4 µM; in the data active means inhibition above about 50%
UPR CHOP act: activators of apoptotic arm of unfolded protein response (CHOP); CHO-CHOP luciferase reporter, UPR activation, luminescence; percent of tunicamycin response over DMSO baseline; activation, % at 10 µM; 0.34% of 330,000 active; AID 449763;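 active means at 10 µM dose, activation of 40% or more, normalized to positive control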
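System: CHO-CHOP luciferase reporter cell line; amount: 500 cells/well; buffer or medium: F12 medium containing 10% fetal bovine serum; incubation: 6 h compound exposure at 37 °C after overnight seeding; measured by: luciferase luminescence after 10 min with Steady-Glo reagent; evaluation: % reporter activation, DMSO baseline versus tunicamycin full activation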
Jurkat NFkB conf: lowers PMA/ionomycin-induced NF-kB signal in Jurkat cells | shares compounds with Jurkat NFkB inh | AID 435020 | Jurkat NF-kB luciferase, 16 h | 27% of 2,700 active | inhibition, % at 4 µM;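 active means inhibition reaching about 45% at 4 µM in either replicate, limit read from the data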
Large screens that a line does not name were inactive (follow-up assays come after a bar, where shown).

CN(CCC#N)c1ccc(/C=C(\C#N)c2ccccn2)cc1	none
c1ccc(-c2noc(-c3ccc4ccccc4c3)n2)nc1	CHOP inh 93, Jurkat NFkB inh 54 | Jurkat NFkB conf 77
Cc1ccc(Cc2cnc(NC(=O)c3ccco3)s2)cc1	none
CC(=O)Nc1ccc(N=Nc2ccccc2)cc1	none
O=C(NCCO)C(=O)Nc1cc2c3c(c1)CCN3C(=O)CC2	none (no result: CHOP inh)
CCn1cnc2c1c(=O)n(CC(=O)NCC(C)C)c(=O)n2Cc1ccccc1	none (no result: CHOP inh)
CC(=O)Nc1nc2c(s1)CCc1ccccc1-2	none (no result: CHOP inh)
Cc1ccc(C(=O)CSC2=C(C#N)C(c3ccco3)C3=C(CCCC3=O)N2)cc1 (configuration not stated)	Jurkat NFkB inh 67 | Jurkat NFkB conf inactive
CCCCOC(=O)Nc1ccc(S(=O)(=O)Nc2nc(C)cc(C)n2)cc1	none
CC1=C(C(=O)Nc2ccccc2C(=O)NC2CCCCC2)SCCO1	none (no result: CHOP inh)
COc1ccc(/C=C2\CCCC3C2=NN(C(=O)CSc2ncn[nH]2)C3c2ccc(OC)cc2)cc1 (configuration not stated)	Jurkat NFkB inh 61 | Jurkat NFkB conf inactive
COc1ccc(CS(=O)(=O)/C(Cl)=C(/Cl)C(=O)Nc2ccc(OC)nc2)cc1	Jurkat NFkB inh 81 (no result: CHOP inh) | Jurkat NFkB conf 85
Cc1ccc2[nH]c(-c3cccc(F)c3)cc(=O)c2c1	Jurkat NFkB inh 52 | Jurkat NFkB conf inactive
COc1ccc(N2CCN(C(=O)c3ccc(NC(=O)C4=CSCCO4)cc3)CC2)cc1	none (no result: CHOP inh)
COc1ccc2oc(=Nc3cc(F)ccc3F)c(C(N)=O)cc2c1	Jurkat NFkB inh 65.3 | Jurkat NFkB conf inactive
Cc1ccc2nc(C)cc(C(=O)N/N=C/c3ccncc3)c2c1	none (no result: CHOP inh)
O=C(CSc1ccccn1)N1CCN(c2ncc(C(F)(F)F)cc2Cl)CC1	none
Cc1ccc(-c2nnn(CC(=O)N(Cc3cccs3)C(C(=O)NC(C)(C)C)c3ccco3)n2)o1 (configuration not stated)	none
CN1CCc2c(sc(NC(=O)C3CCN(S(=O)(=O)c4cccs4)CC3)c2C(N)=O)C1	none (no result: CHOP inh)
COc1ccc(OC)c(N=c2oc3cc(O)ccc3cc2C(N)=O)c1	none
CCOc1ccc(NC(=O)CCC(=O)c2ccc(OC)cc2)cc1	none (no result: CHOP inh)
CC(=O)c1c(C)[nH]c(C(=O)CSc2ncnc3sc(-c4ccccc4)cc23)c1C	Jurkat NFkB inh 52 | Jurkat NFkB conf inactive
Cc1ccc(COc2ccccc2-c2cc(C(=O)N/N=C/c3cccnc3)[nH]n2)cc1	Jurkat NFkB inh 53 | Jurkat NFkB conf inactive
Cc1c(C)c2cccnc2c2ncccc12	Jurkat NFkB inh 78.3 (no result: CHOP inh) | Jurkat NFkB conf 83.7
Cc1ccc(-n2nc3c(=O)n(CCCC(=O)NCc4cccc(F)c4)nc(C)c3c2C)cc1	none (no result: CHOP inh)
O=C(Nc1ccc(-c2cn3ccccc3n2)cc1)c1ccc(Cl)cc1	none
CCCCn1c(SCC(=O)NC2CC2)nnc1-c1ccncc1	none (no result: CHOP inh)
O=C(NC(=S)Nc1ccccn1)c1ccccc1	none | Jurkat NFkB conf inactive
Cc1ccc(-n2nc3c(=O)n(CC(=O)NC(C)CCc4ccccc4)nc(C)c3c2C)cc1 (configuration not stated)	Jurkat NFkB inh 52.7 (no result: CHOP inh) | Jurkat NFkB conf 62.9
Cc1ccccc1-c1cn(-c2ccccc2)c(=S)[nH]1	none (no result: CHOP inh)
O=[N+]([O-])c1ccccc1Nc1nc(-c2cccnc2)cs1	none (no result: CHOP inh)
COc1ccc(-c2nn(-c3ccccc3)cc2/C=C(/C#N)C(N)=O)cc1[N+](=O)[O-]	none
COCCC(=O)N1CCC(Oc2ccc(C(=O)N(C)CCCC3CCCC3)cc2)CC1	none (no result: CHOP inh)
O=C(NCc1ccccc1)c1cccc(COc2ccc3c(c2)CCC3)c1	none
NC(=O)c1ccccc1Nc1nc(NCCO)nc(N2CCCC2)n1	none (no result: CHOP inh)
COC(CNC(=O)c1ccc(-n2c(=S)[nH]c3ccccc3c2=O)cc1)OC	none
O=C(O)CC1(CC(=O)N2CCC(C(=O)O)CC2)CCCC1	none (no result: CHOP inh)
CCn1c2ccccc2c2nnc(SCC(=O)Nc3c(C)n(C)n(-c4ccccc4)c3=O)nc21	none
COc1ccc(Cl)cc1NC(=O)CN(C)CC(=O)Nc1ccccc1N1CCOCC1	Jurkat NFkB inh 63 | Jurkat NFkB conf inactive
Cn1c(SCc2ccccc2)nc(C(F)(F)F)cc1=O	none
Cc1cccc(C)c1OCCNC(=O)C(=O)NCc1ccco1	Jurkat NFkB inh 67 | Jurkat NFkB conf inactive
CCOc1ccc(-c2[nH]ncc2-c2ccc(OC)c(OC)c2)c(O)c1	Jurkat NFkB inh 63 (no result: CHOP inh) | Jurkat NFkB conf 57
Clc1ccc2nsnc2c1NC1=NCCN1	none (no result: CHOP inh)
O=C(Nc1ccc(OC(F)F)c(Cl)c1)c1ccccn1	none | Jurkat NFkB conf inactive
Cn1c(=O)cc(OCC(=O)NC2CCCCC2)c2ccccc21	none
COC(=O)Nc1ccc(S(=O)(=O)N2CCCc3ccccc32)cc1	Jurkat NFkB inh 60.8 (no result: CHOP inh) | Jurkat NFkB conf 55.7
O=C(COc1ccc(Oc2ccccc2)cc1)NCc1cn2ccccc2n1	Jurkat NFkB inh 63.3 | Jurkat NFkB conf inactive
CCOc1ccc(N(C)S(=O)(=O)c2ccc(-c3cc(C)no3)s2)cc1	Jurkat NFkB inh 58 (no result: CHOP inh) | Jurkat NFkB conf 52
COc1cc(/C=N/NS(=O)(=O)c2ccc(C)cc2)ccc1OCc1ccc(C(=O)O)cc1	Jurkat NFkB inh 63 | Jurkat NFkB conf inactive
CCC(CC)c1nnc(NC(=O)CN2C(=O)NC3(CCCC3)C2=O)s1	none (no result: CHOP inh)
C/C(=N\OCC(=O)Nc1ccccc1Br)c1cccs1	none
O=C1C(=O)c2ccccc2C(O)=C1c1ccccc1F	none
O=C(/C=C\Nc1cccc(F)c1)c1cccs1	none | Jurkat NFkB conf inactive
Cc1cccc(OCCNC(=O)c2ccc(Cl)c(S(=O)(=O)NCc3cccnc3)c2)c1	Jurkat NFkB inh 66 (no result: CHOP inh) | Jurkat NFkB conf inactive
O=C(/C=C/c1cccs1)N1CCc2ccccc21	none | Jurkat NFkB conf inactive
CC(C)(C)N1C(=O)Cc2c1nc(N)c1c(N)nc(N3CCCCC3CO)c(C#N)c21 (configuration not stated)	Jurkat NFkB inh 56 | Jurkat NFkB conf inactive
C=CCNC(=O)c1ccc2c3n(nc2c1)-c1ccccc1CO3	none | Jurkat NFkB conf inactive
O=C(CN1CCCCCC1)Nc1ccccc1OC(F)F	none (no result: CHOP inh)
Cc1nc2ccccn2c1-c1ccnn1S(=O)(=O)c1ccc(F)cc1	none
CCOc1ccccc1NC(=O)c1cccc(NC(=O)c2ccco2)c1	Jurkat NFkB inh 57 (no result: CHOP inh) | Jurkat NFkB conf inactive
CCN(CC)P(=O)(c1ccccc1)c1c(C)nc2ccccn12 (configuration not stated)	none (no result: CHOP inh)

Screens (PubChem)
